# Published values of several laboratories.
# Lines come from different studies, so protocols differ.
# Nuclear receptor subfamily 4 group A member 2: Nuclear receptor subfamily 4 group A member 2 (Homo sapiens, UniProt P43354)
# P2RY14: P2Y purinoceptor 14 (P2RY14, Homo sapiens, UniProt Q15391)
# IRAK4: Interleukin-1 receptor-associated kinase 4 (IRAK4, Homo sapiens, UniProt Q9NWZ3)
# CDKL1: Cyclin-dependent kinase-like 1 (CDKL1, Homo sapiens, UniProt Q00532)
SMILES,target,assay,system,conditions,endpoint,value
Cc1nc2c(Cl)cccn2c1NC(=O)c1ccc(-c2ccc(N(C)C)cc2)o1,Nuclear receptor subfamily 4 group A member 2,"thermal stability, DSF",,100 µM,ΔTm,-1.88 °C
O=Cc1ccc(OCC(=O)N[C@@H](Cc2c[nH]c3ccccc23)C(=O)O)cc1,P2RY14,"cAMP, antagonist",HEK293,0.1 µM,inhibition,58.7%
CCCCCCCCC(=O)c1cc(O)c(O)c(O)c1,Nuclear receptor subfamily 4 group A member 2,"thermal stability, DSF",,100 µM,ΔTm,-2.52 °C
C#Cc1cnc(Nc2ccnc(CO)c2)nc1Nc1ccccc1S(C)(=O)=NC#N (stereo not drawn),IRAK4,"enzyme activity, inhibitor, radiometric",,1 µM,remaining activity,1.36%
C[C@]1(O)CCCN(c2nc(Nc3ccc(S(=O)(=O)N[C@H]4CC[C@H](CN5CCN(c6ccc(C7CCC(=O)NC7=O)cc6F)CC5)CC4)cc3Cl)ncc2C(F)(F)F)C1 (stereo partly drawn),"Serine/threonine-protein kinase ULK1 (ULK1, Homo sapiens, UniProt O75385)","binding, competition with immobilised ligand",,1 µM,remaining binding,32%
CC(C)OC(=O)[C@H](Cc1c[nH]c2ccccc12)NC(=O)c1ccc2nccnc2c1,P2RY14,"cAMP, antagonist",HEK293,0.1 µM,inhibition,89.6%
O=C(O)C[C@H](O)C[C@H](O)/C=C/c1c(C2CC2)nc2ccccc2c1-c1ccc(F)cc1,Nuclear receptor subfamily 4 group A member 2,"thermal stability, DSF",,100 µM,ΔTm,-0.36 °C
CC(C)OC(=O)[C@H](Cc1c[nH]c2ccccc12)NC(=O)C1COc2ccccc2O1 (stereo partly drawn),P2RY14,"cAMP, antagonist",HEK293,0.1 µM,inhibition,9.84%
N#Cc1ccc(NC(=O)Nc2ccccc2)cc1,"TGF-beta receptor type-1 (TGFBR1, Homo sapiens, UniProt P36897)","cell-free assay, competition with immobilised ligand",,25 µM,remaining binding,81%
C#Cc1cc(-c2cc(Nc3nc(N[C@@H](C)c4ccc(F)cn4)ncc3Cl)n[nH]2)ccc1C=O,"Tyrosine-protein kinase JAK3 (JAK3, Homo sapiens, UniProt P52333)","enzyme activity, inhibitor",,0.2 µM,inhibition,82.1%
O=C(N[C@@H](Cc1c[nH]c2ccccc12)C(=O)O)c1c[nH]c2ccccc12,P2RY14,"cAMP, antagonist",HEK293,0.1 µM,inhibition,36.7%
COCCOCc1ccc(-c2cc3onc(-c4ccccc4)c3c(=O)n2C)cc1,Nuclear receptor subfamily 4 group A member 2,"thermal stability, DSF",,100 µM,ΔTm,-0.54 °C
C#Cc1cnc(Nc2ccc(CO)cc2)nc1Nc1ccccc1C(=O)NC,IRAK4,"enzyme activity, inhibitor, radiometric",,1 µM,remaining activity,1.23%
NC/C(=C\F)COc1cccc(Cn2c(=S)[nH]c(=O)c3[nH]cnc32)c1,"Eosinophil peroxidase (Homo sapiens, UniProt P11678)","enzyme activity, inhibitor",,10 µM,remaining activity,90.7%
COc1ccc2oc(-c3ccc4nc(N)oc4c3)c/c(=N\c3ccccc3NC(=O)CCN)c2c1,CDKL1,binding,,1 µM,remaining binding,94%
CC(C)OC(=O)[C@H](Cc1c[nH]c2ccccc12)NC(=O)c1cccs1,P2RY14,"cAMP, antagonist",HEK293,0.1 µM,inhibition,70.3%
Cc1cc(O)c(-c2ccc([C@@H](C)CN(C)C)cc2)c2c1[nH]c(=O)c1sccc12,"TRAF2 and NCK-interacting protein kinase (TNIK, Homo sapiens, UniProt Q9UKE5)","enzyme activity, inhibitor",,0.1 µM,inhibition,10.5%
CCCCCCCC(=O)c1c(O)cc(O)cc1CC(=O)OCC,Nuclear receptor subfamily 4 group A member 2,"thermal stability, DSF",,100 µM,ΔTm,-3.11 °C
CC(C)OC(=O)[C@H](Cc1c[nH]c2ccccc12)NC(=O)COc1ccc(F)cc1,P2RY14,"cAMP, antagonist",HEK293,0.1 µM,inhibition,12.1%
CCCCC(=O)Nc1ccc(-c2ccc3ncn(CCC)c(=O)c3c2)cn1,"Ribosomal protein S6 kinase alpha-4, N-terminal kinase domain (RPS6KA4, Homo sapiens, UniProt O75676)","binding, competition with immobilised ligand",,0.5 µM,remaining binding,89%
O=C(O)CCc1nc(-c2ccccc2)c(-c2ccccc2)o1,Nuclear receptor subfamily 4 group A member 2,"thermal stability, DSF",,100 µM,ΔTm,-0.6 °C
O=C(N[C@@H](Cc1c[nH]c2ccccc12)C(=O)O)c1cccs1,P2RY14,"cAMP, antagonist",HEK293,0.1 µM,inhibition,68%
CS(=O)(=NC#N)c1ccccc1Nc1nc(Nc2ccnc(CO)c2)ncc1Cl (stereo not drawn),IRAK4,"enzyme activity, inhibitor, radiometric",,1 µM,remaining activity,4.68%
CCCCCCCC(=O)c1cc(OC)c(OC)c(OC)c1CC(=O)OCC,Nuclear receptor subfamily 4 group A member 2,"thermal stability, DSF",,100 µM,ΔTm,-1.02 °C
C1=C/COCc2cc(ccc2OCCN2CCCC2)Nc2nccc(n2)-c2cccc(c2)COC/1,CDKL1,binding,,0.1 µM,remaining binding,89%
CC(C)OC(=O)[C@H](Cc1c[nH]c2ccccc12)NC(=O)COc1ccc(Br)cc1,P2RY14,"cAMP, antagonist",HEK293,0.1 µM,inhibition,38.3%
COc1cccc(-c2ccc(NC(=O)C3=C(C(=O)O)CCC3)c(F)c2)c1,Nuclear receptor subfamily 4 group A member 2,"thermal stability, DSF",,100 µM,ΔTm,-1.52 °C
